Laboratory results taken from ChEMBL document CHEMBL1146292, “Dual serotonin transporter/histamine H3 ligands: Optimization of the H3 pharmacophore” (Bioorg Med Chem Lett, 2007).

Assays:
[1] = molecular target: Histamine H3 receptor (Homo sapiens, UniProt Q9Y5N1); assay: Binding affinity to human histamine H3 receptor
Summary of the method: (§1)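 Means of at least three independent experiments, each run in triplicate; standard error of the mean reported.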

[2] = molecular target: Sodium-dependent serotonin transporter (Rattus norvegicus, UniProt P31652); assay: Binding affinity to rat SERT; summary of the method: as §1
[3] = molecular target: Sodium-dependent serotonin transporter (Homo sapiens, UniProt P31645); assay: Binding affinity to human SERT
[4] = system: Mus musculus; assay: Effect on 5-HTP-induced head twitch in mouse at 10 mg/kg, ip after 1 hr relative to control; type: functional; settings: route intraperitoneal
Summary of the method: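 5-HTP-induced head-twitch model in mice. Test agent given at 10 mg/kg intraperitoneally, n = 4 per compound. Head twitches scored at 1 h and 24 h post-dose and expressed as percent of the control response.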

[5] = Drug level in mouse brain at 10 mg/kg, ip after 24 hrs; type: ADME, organism-based; set-up: dose 10 mg/kg, route intraperitoneal; settings: read-out: Drug uptake
Summary of the method: (§2)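 Mice given a single 10 mg/kg intraperitoneal dose. Brain drug concentration measured at 1 h and at 24 h post-dose, n = 3.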

[6] = Drug level in mouse brain at 10 mg/kg, ip after 1 hr; type: ADME, organism-based; set-up: dose 10 mg/kg, route intraperitoneal; settings: read-out: Drug uptake; summary of the method: as §2

Sodium-dependent serotonin transporter (Homo sapiens, UniProt P31645), sequence (P31645 whole entry): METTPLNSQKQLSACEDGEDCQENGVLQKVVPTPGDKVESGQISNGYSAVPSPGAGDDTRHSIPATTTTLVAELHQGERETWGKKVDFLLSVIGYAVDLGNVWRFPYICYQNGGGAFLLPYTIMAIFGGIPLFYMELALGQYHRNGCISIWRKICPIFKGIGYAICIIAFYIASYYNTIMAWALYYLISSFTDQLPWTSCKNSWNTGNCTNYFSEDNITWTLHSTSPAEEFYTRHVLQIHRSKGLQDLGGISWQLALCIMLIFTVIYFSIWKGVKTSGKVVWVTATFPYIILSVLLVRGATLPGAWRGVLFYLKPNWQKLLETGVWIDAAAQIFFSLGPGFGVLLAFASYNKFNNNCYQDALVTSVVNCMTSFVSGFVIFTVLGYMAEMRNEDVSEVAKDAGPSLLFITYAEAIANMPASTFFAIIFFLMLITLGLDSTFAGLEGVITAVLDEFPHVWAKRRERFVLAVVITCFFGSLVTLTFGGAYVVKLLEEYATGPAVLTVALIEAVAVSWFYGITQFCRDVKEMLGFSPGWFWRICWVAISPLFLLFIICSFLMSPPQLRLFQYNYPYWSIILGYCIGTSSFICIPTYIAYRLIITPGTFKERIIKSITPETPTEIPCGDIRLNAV
Histamine H3 receptor, sequence (Q9Y5N1 whole entry): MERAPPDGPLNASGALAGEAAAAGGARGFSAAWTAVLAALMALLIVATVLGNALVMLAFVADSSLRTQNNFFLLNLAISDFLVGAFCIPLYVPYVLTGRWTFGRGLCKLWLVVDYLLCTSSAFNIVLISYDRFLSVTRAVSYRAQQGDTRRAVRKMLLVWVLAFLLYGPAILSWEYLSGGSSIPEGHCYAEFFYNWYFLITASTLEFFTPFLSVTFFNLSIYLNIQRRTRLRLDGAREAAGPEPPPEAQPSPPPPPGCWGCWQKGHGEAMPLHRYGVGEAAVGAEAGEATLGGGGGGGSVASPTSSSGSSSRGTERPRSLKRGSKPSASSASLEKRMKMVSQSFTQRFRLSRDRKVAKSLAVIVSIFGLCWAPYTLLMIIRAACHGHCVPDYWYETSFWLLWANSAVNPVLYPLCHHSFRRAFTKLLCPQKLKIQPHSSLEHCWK
Sodium-dependent serotonin transporter (Rattus norvegicus, UniProt P31652), sequence (P31652 whole entry): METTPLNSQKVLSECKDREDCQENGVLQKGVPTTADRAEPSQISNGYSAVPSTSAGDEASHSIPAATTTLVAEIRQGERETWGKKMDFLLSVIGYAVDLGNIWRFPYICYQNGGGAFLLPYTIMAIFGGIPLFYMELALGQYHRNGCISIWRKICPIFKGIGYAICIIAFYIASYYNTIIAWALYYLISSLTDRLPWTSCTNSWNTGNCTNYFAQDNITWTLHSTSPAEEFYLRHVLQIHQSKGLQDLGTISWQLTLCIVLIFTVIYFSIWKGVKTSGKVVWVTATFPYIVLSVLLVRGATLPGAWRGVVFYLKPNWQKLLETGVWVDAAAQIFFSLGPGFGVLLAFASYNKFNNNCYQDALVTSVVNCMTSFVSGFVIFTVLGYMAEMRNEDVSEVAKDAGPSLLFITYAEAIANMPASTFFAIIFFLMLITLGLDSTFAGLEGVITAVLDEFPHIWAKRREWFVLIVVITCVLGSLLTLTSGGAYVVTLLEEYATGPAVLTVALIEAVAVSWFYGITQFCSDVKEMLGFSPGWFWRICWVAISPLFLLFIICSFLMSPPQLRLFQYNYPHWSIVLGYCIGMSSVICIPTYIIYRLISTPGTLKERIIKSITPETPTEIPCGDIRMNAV

Ki [1] | Ki [2] | Ki [3] | concentration at 24 h [5] | concentration at 1 h [6] | Compound | Activity [4]
9.5 nM | 2 nM | 3.2 nM |  |  | COc1ccc(C2CN(C)Cc3cc(OCCCN4CCC(CO)CC4)ccc32)cc1 (centres undefined) | 
9.7 nM | 1.3 nM | 1.8 nM |  |  | COc1ccc(C2CN(C)Cc3cc(OCCCN4CCN(C(C)C)CC4)ccc32)cc1 (centres undefined) | 
144 nM | 3.3 nM | 8 nM |  |  | COc1ccc(C2CN(C)Cc3cc(OCCCN4CCN(c5ccc(C#N)cc5)CC4)ccc32)cc1 (centres undefined) | 
30 nM | 10 nM | 18 nM |  |  | COc1ccc(C2CN(C)Cc3cc(OCCCN4CCN(C5CC5)CC4)ccc32)cc1 (centres undefined) | 
12 nM | 1.5 nM |  |  |  | CCN1CCN(CCCOc2ccc3c(c2)CN(C)CC3c2ccc(OC)cc2)CC1 (centres undefined) | 
7.4 nM | 5.3 nM | 5.3 nM |  |  | COc1ccc(C2CN(C)Cc3cc(OCCCN4CCC(C#N)CC4)ccc32)cc1 (centres undefined) | 
69 nM |  | 2.9 nM |  |  | COc1ccc(C2CN(C)Cc3cc(OCCCN4CC(F)(F)C4)ccc32)cc1 (centres undefined) | 
106 nM | 6.3 nM | 12 nM |  |  | COc1ccc(C2CN(C)Cc3cc(OCCCN4CCS(=O)(=O)CC4)ccc32)cc1 (centres undefined) | 
 | 1 nM | 4.8 nM |  |  | COc1ccc(C2CN(C)Cc3cc(OCCCN4CCC4)ccc32)cc1 (centres undefined) | 
8.7 nM | 5.7 nM | 6.5 nM |  |  | COc1ccc(C2CN(C)Cc3cc(OCCCN4CCC(F)(F)CC4)ccc32)cc1 (centres undefined) | 
509 nM | 15 nM | 15 nM |  |  | COc1ccc(C2CN(C)Cc3cc(OCCCN4CCN(C(=O)C(C)C)CC4)ccc32)cc1 (centres undefined) | 
 | 10 nM | 8.2 nM |  |  | COc1ccc(C2CN(C)Cc3cc(OCCCN4CCCC(F)(F)C4)ccc32)cc1 (centres undefined) | 
 | 1.6 nM | 2.9 nM | 2.5 µM | 6.1 µM | COc1ccc(C2CN(C)Cc3cc(OCCCN4CCC(F)CC4)ccc32)cc1 (centres undefined) | >500%
11 nM | 1.2 nM | 3.8 nM |  |  | COc1ccc(C2CN(C)Cc3cc(OCCCN4CCC(O)CC4)ccc32)cc1 (centres undefined) | 
2610 nM | 8.4 nM | 8.8 nM |  |  | COc1ccc(C2CN(C)Cc3cc(OCCCN4CCN(C(=O)c5cccn5C)CC4)ccc32)cc1 (centres undefined) | 
1110 nM | 5.7 nM | 7.2 nM |  |  | COc1ccc(C2CN(C)Cc3cc(OCCCN4CCN(c5ccccc5O)CC4)ccc32)cc1 (centres undefined) | 
1.7 nM | 2.2 nM |  |  |  | CCN(CC)CCCOc1ccc2c(c1)CN(C)CC2c1ccc(OC)cc1 (centres undefined) | 
7.4 nM | 7.6 nM | 9.7 nM |  |  | COc1ccc(C2CN(C)Cc3cc(OCCCN(C4CC4)C4CC4)ccc32)cc1 (centres undefined) | 
38 nM | 3 nM | 19.3 nM |  |  | COc1ccc(C2CN(C)Cc3cc(OCCCNC4CC4)ccc32)cc1 (centres undefined) | 
47 nM | 0.73 nM | 3.4 nM |  |  | CCNCCCOc1ccc2c(c1)CN(C)CC2c1ccc(OC)cc1 (centres undefined) | 
9.5 nM | 8 nM | 7.3 nM |  |  | COc1ccc(C2CN(C)Cc3cc(OCCCN4CCC(F)(F)C4)ccc32)cc1 (centres undefined) | 
267 nM | 15 nM | 42 nM |  |  | COc1ccc(C2CN(C)Cc3cc(OCCCN4CCN(C(C)=O)CC4)ccc32)cc1 (centres undefined) | 
2840 nM | 21 nM | 19 nM |  |  | COc1ccc(C2CN(C)Cc3cc(OCCCN4CCN(C(=O)c5ccncc5)CC4)ccc32)cc1 (centres undefined) | 
3.3 nM | 5.3 nM | 4 nM |  |  | COc1ccc(C2CN(C)Cc3cc(OCCCN4CCN(c5ccncc5)CC4)ccc32)cc1 (centres undefined) | 
1440 nM | 25 nM | 33 nM |  |  | COc1ccc(C2CN(C)Cc3cc(OCCCN4CCN(c5ccc(C(F)(F)F)cc5)CC4)ccc32)cc1 (centres undefined) | 
268 nM | 2.7 nM | 5.3 nM |  |  | COc1ccc(C2CN(C)Cc3cc(OCCCN4CCN(c5nccs5)CC4)ccc32)cc1 (centres undefined) | 
40 nM | 19 nM | 14 nM |  |  | COc1ccc(C2CN(C)Cc3cc(OCCCN4CCC(C(F)(F)F)CC4)ccc32)cc1 (centres undefined) | 
3.8 nM | 4.8 nM | 6.5 nM | < 1 µM | 12.5 µM | COc1ccc(C2CN(C)Cc3cc(OCCCN4CCOCC4)ccc32)cc1 (centres undefined) | >500%
